Consider 18 compounds from ChEMBL document CHEMBL2150994, “Design, synthesis, and pharmacological evaluation of glutamate carboxypeptidase II (GCPII) inhibitors based on thioalkylbenzoic acid scaffolds” (J Med Chem, 2012).

pIC50: −log10 of the molar value. Active and inactive are the calls of the source. No cut-off for these calls is given here.

Data set [1] deals with Glutamate carboxypeptidase 2 (Homo sapiens, UniProt Q04609). The experiment in a line: Inhibition of human recombinant GCP2 using N-acetyl-L-aspartyl-[3H]-L-glutamate as substrate by microplate assay. In outline: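 Radiometric enzyme assay using purified human recombinant GCPII with N-acetyl-L-aspartyl-[3H]-L-glutamate as substrate. IC50 was determined.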
Glutamate carboxypeptidase 2, sequence (Q04609 whole entry): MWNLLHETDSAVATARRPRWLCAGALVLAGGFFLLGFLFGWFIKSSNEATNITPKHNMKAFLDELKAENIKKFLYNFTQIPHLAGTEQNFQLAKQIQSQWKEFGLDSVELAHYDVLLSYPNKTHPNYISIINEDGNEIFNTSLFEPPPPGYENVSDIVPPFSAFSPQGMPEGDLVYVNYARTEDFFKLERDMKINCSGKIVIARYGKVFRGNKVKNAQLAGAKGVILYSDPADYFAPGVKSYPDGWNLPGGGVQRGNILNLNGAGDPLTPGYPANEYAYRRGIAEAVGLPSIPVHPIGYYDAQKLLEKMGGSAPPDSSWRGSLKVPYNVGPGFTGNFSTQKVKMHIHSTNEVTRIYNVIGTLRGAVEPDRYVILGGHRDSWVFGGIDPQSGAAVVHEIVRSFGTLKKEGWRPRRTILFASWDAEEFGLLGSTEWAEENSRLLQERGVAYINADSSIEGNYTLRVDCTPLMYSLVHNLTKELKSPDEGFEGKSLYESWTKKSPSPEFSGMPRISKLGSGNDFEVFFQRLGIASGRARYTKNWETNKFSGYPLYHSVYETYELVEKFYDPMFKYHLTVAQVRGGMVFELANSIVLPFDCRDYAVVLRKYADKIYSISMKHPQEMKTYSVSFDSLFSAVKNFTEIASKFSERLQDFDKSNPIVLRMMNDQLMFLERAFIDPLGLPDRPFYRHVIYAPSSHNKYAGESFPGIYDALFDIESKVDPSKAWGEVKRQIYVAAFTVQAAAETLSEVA
Data set [2] is described as follows: Inhibition of strychnine-sensitive glycine receptor at 10 uM. In outline: (§1)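 Outsourced receptor binding and enzyme panel, covering NMDA receptor (agonist, glycine, phencyclidine and polyamine sites), AMPA, kainate, strychnine-sensitive glycine receptor and kidney-type glutaminase. Percent inhibition was measured at 10 μM, with glutaminase tested up to 100 μM.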

A short description of data set [3]: Inhibition of kainate receptor at 10 uM. The method in brief: as §1
The nature of data set [4]: Inhibition of AMPA receptor at 10 uM. In outline:
as §1

The nature of data set [5]: Inhibition of NMDA receptor polyamine binding site at 10 uM. The method in brief:
as §1

Data set [6] can be described thus: Inhibition of NMDA receptor phencyclidine binding site at 10 uM. The method in brief:
as §1

A short description of data set [7]: Inhibition of NMDA receptor glycine binding site at 10 uM. In outline: as §1
Data set [8] in a line: Inhibition of NMDA receptor at 10 uM. In outline: as §1
Data set [9] addresses Voltage-gated inwardly rectifying potassium channel KCNH2 (Homo sapiens, UniProt Q12809). In words: Inhibition of human ERG upto 100 uM. In outline: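 hERG channel assay run by an external contractor, with compound tested at concentrations up to 100 μM.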
Data set [10] has as its system Salmonella typhimurium. The experiment in a line: Mutagenic activity in Salmonella typhimurium TA1537 by Ames test in presence of S9 fraction. Particulars: salmonella enterica subsp. enterica serovar typhimurium. It is filed as toxicity, organism-based. A general note: In the Ames test, an excess of revertant colonies over the control signals mutagenicity.
Data set [11] concerns Salmonella typhimurium. The experiment in a line: Mutagenic activity in Salmonella typhimurium TA1535 by Ames test in presence of S9 fraction. It is filed as toxicity, organism-based. Particulars: salmonella enterica subsp. enterica serovar typhimurium.
Data set [12] concerns Salmonella typhimurium. The experiment in a line: Mutagenic activity in Salmonella typhimurium TA100 by Ames test in presence of S9 fraction. It is filed as toxicity, organism-based. Particulars: salmonella enterica subsp. enterica serovar typhimurium.
The test system of data set [13] is Salmonella typhimurium. The experiment in a line: Mutagenic activity in Salmonella typhimurium TA98 by Ames test in presence of S9 fraction. The data set is classed as toxicity, organism-based. As to conditions: salmonella enterica subsp. enterica serovar typhimurium.
A short description of data set [14]: Apparent oral clearance in fasted rat at 10 mg/kg, iv. The data set is classed as ADME, organism-based. As to conditions: in vivo. Further details: dose 10 mg/kg, route oral. In outline:
(§2)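 Fasted rats dosed at 10 mg/kg intravenously (n = 4) or orally (n = 9). Plasma was sampled and the pharmacokinetic parameters Cmax, Tmax, AUCinf, CL/F, terminal t1/2 and oral bioavailability F were derived. Values are given as mean ± deviation for each route.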

A short description of data set [15]: Terminal half life in fasted rat at 10 mg/kg, iv. It is filed as ADME, organism-based. Further details: dose 10 mg/kg, route intravenous. Particulars: in vivo, read-out: beta t1/2 (converted). In outline:
as §2

Data set [16] in a line: Tmax in fasted rat at 10 mg/kg, po. It is filed as ADME, organism-based. Further details: dose 10 mg/kg, route oral. As to conditions: in vivo. The method in brief: as §2
Data set [17] in a line: Cmax in fasted rat at 10 mg/kg, po. The data set is classed as ADME, organism-based. Further details: dose 10 mg/kg, route oral. Particulars: in vivo. The method in brief: as §2
Data set [18] can be described thus: Apparent oral clearance in fasted rat at 10 mg/kg. It is filed as ADME, organism-based. Further details: dose 10 mg/kg, route oral. Particulars: in vivo. The method in brief: as §2
Data set [19] can be described thus: Oral bioavailability in fasted rat at 10 mg/kg. The data set is classed as ADME, organism-based. As to conditions: in vivo. In outline: as §2
A short description of data set [20]: Terminal half life in fasted rat at 10 mg/kg, po. Further details: dose 10 mg/kg, route oral. It is filed as ADME, organism-based. Particulars: in vivo, read-out: beta t1/2 (converted). In outline: as §2
A short description of data set [21]: AUC (0 to infinity) in fasted rat at 10 mg/kg, iv. As to conditions: plasma. Further details: time infinity, dose 10 mg/kg, route intravenous. The data set is classed as ADME, organism-based. In outline:
as §2

Data set [22] is described as follows: AUC (0 to infinity) in fasted rat at 10 mg/kg, po. It is filed as ADME, organism-based. Further details: time infinity, dose 10 mg/kg, route oral. As to conditions: plasma. The method in brief: as §2
In data set [23] the test system is Liver microsomes. In words: Metabolic stability in human liver microsomes after 2 hrs. The data set is classed as ADME, Microsome. The method in brief: (§3)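 Compound was incubated with liver microsomes from mouse, rat, dog, monkey and human for 2 h. Metabolism was assessed by detection of compound turnover.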
Background: Microsomes from liver hold many membrane-bound enzymes, among them those of drug oxidation.

Data set [24] can be described thus: Metabolic stability in monkey liver microsomes after 2 hrs. The data set is classed as ADME, Macaca mulatta, Microsome. As to conditions: rhesus monkey. The method in brief:
as §3

In data set [25] the test system is Liver. In words: Metabolic stability in dog liver microsomes after 2 hrs. It is filed as ADME, Canis lupus familiaris, Microsome. In outline:
as §3

For data set [26], the system named is Liver microsomes. The experiment in a line: Metabolic stability in rat liver microsomes after 2 hrs. The data set is classed as ADME, Microsome. The method in brief:
as §3

Data set [27] has as its system Liver. The experiment in a line: Metabolic stability in mouse liver microsomes after 2 hrs. The data set is classed as ADME, Microsome. The method in brief:
as §3

The next data set concerns Rattus norvegicus. In words: Antinociceptive activity in rat chronic constriction injury neuropathic pain model assessed as reduction of thermal hyperalgesia at 0.1 mg/kg/day measured on day 8 and 12 relative to vehicle-treated control. It is filed as functional, organism-based. In outline: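 Rat chronic constriction injury model of neuropathic pain, after Bennett. Dosing was oral at 0.1 mg kg-1 day-1 against vehicle-treated controls. Read-out was thermal hyperalgesia on days 8 and 12, with significance at p < 0.05.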

Data set [28] has as its system Salmonella typhimurium. In words: Mutagenic activity in Salmonella typhimurium TA98 by Ames test in absence of S9 fraction. The data set is classed as toxicity, organism-based. Particulars: salmonella enterica subsp. enterica serovar typhimurium.
Data set [29] deals with Salmonella typhimurium. In words: Mutagenic activity in Salmonella typhimurium TA100 by Ames test in absence of S9 fraction. As to conditions: salmonella enterica subsp. enterica serovar typhimurium. It is filed as toxicity, organism-based.
For data set [30], the system named is Salmonella typhimurium. In words: Mutagenic activity in Salmonella typhimurium TA1535 by Ames test in absence of S9 fraction. It is filed as toxicity, organism-based. Particulars: salmonella enterica subsp. enterica serovar typhimurium.
For data set [31], the system named is Salmonella typhimurium. The experiment in a line: Mutagenic activity in Salmonella typhimurium TA1537 by Ames test in absence of S9 fraction. The data set is classed as toxicity, organism-based. As to conditions: salmonella enterica subsp. enterica serovar typhimurium.
For data set [32], the target named is T1, Glutaminase kidney isoform, mitochondrial (Homo sapiens) (UniProt O94925).
T1 sequence (whole entry): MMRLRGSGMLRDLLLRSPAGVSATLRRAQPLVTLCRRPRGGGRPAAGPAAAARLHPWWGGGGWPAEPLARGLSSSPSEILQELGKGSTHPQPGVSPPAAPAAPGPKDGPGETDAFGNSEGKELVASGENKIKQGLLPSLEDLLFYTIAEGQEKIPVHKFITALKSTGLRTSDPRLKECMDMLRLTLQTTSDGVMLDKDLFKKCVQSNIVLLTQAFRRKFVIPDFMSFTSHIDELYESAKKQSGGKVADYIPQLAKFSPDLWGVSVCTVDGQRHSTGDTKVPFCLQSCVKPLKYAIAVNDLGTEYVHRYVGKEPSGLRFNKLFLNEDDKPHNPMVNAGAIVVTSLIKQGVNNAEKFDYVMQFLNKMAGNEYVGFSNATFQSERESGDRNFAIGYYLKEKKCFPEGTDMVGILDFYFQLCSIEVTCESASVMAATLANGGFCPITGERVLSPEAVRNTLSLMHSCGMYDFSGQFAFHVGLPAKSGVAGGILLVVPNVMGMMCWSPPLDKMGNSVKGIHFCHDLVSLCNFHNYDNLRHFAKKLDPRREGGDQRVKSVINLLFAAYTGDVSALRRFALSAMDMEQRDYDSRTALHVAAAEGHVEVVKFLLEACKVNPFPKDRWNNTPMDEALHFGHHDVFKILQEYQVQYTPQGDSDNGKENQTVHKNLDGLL
The experiment in a line: Inhibition of glutaminase kidney isoform at 100 uM.

Voltage-gated inwardly rectifying potassium channel KCNH2, sequence (Q12809 whole entry): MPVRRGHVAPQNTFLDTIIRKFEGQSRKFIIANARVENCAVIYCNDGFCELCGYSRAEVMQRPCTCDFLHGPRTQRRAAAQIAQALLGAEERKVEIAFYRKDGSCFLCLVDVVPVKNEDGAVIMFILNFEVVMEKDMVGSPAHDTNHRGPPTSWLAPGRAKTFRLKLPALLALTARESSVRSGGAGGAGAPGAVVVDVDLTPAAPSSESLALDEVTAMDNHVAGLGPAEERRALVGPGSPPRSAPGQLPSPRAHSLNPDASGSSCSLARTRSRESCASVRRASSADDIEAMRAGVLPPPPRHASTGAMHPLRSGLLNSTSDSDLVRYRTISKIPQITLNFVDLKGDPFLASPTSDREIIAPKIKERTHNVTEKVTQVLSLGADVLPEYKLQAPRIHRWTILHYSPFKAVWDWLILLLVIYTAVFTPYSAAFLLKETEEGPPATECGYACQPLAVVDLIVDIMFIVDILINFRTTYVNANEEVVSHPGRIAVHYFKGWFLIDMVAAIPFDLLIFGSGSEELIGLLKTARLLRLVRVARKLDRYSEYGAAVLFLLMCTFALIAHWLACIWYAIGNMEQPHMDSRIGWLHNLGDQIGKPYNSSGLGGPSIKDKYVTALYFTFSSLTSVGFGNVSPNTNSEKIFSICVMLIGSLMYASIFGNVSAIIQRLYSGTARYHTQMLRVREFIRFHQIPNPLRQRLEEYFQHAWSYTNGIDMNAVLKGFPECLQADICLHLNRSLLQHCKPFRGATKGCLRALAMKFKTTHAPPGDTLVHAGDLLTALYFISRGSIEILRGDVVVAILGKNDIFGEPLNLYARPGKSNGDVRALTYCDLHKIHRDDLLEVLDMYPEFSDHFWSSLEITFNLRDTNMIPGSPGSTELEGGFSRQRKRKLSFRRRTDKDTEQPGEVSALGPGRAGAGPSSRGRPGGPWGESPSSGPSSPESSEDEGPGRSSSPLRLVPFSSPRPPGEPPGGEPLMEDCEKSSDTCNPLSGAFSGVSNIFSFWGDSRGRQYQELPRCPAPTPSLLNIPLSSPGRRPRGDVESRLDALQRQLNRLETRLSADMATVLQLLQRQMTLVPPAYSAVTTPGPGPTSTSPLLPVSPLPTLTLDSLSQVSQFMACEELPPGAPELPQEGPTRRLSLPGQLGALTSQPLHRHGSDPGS

As a reminder, the pIC50 is the IC50 on a negative log10 scale, so that one unit is a factor of ten. As to `O=C(O)c1c(CCS)cccc1OCc1ccccc1`, the pIC50 in data set [1] was 6.70.
For `O=C(O)c1cc(CS)ccc1-c1ccccc1`, in [1], the pIC50 is 5.24.
For the compound `O=C(O)c1ccccc1COc1ccc(CS)cc1C(=O)O`, the negative logarithm of the IC50 (pIC50) in data set [1] was 7.39.
Turning to `O=C(O)c1cccc(COc2cccc(CCS)c2C(=O)O)c1`, the pIC50 in [1] is 7.16.
`O=C(O)c1cccc(-c2ccc(CS)cc2C(=O)O)c1`: the pIC50 in data set [1] was 7.42.
For `O=C(O)c1ccccc1CCS`, the pIC50 in data set [1] was 6.03.
Same read-out and setting: for `O=C(O)c1ccc(COc2ccc(CS)cc2C(=O)O)cc1` the value was 7.80; for `O=C(O)c1cccc(CS)c1`, 5.89.
On to `O=C(O)c1c(CCS)cccc1-c1ccccc1`, for which, in data set [1], the pIC50 is 5.85.
Regarding `O=C(O)c1cccc(COc2ccc(CS)cc2C(=O)O)c1`, the negative-log IC50 (pIC50) in [1] is 8.70.
With `O=C(O)c1ccc(COc2cccc(CCS)c2C(=O)O)cc1`, the pIC50 in data set [1] is 6.70.
On to `O=C(O)c1ccccc1COc1cccc(CCS)c1C(=O)O`, for which the pIC50 in [1] was 6.85.
As to `O=C(O)c1ccc(-c2ccc(CS)cc2C(=O)O)cc1`, the pIC50 in data set [1] was 7.28.
On the same count and under the same terms, with `O=C(O)c1ccc(-c2cccc(CCS)c2C(=O)O)cc1` the figure was 8.15.
For the compound `O=C(O)c1ccccc1-c1cccc(CCS)c1C(=O)O`, the pIC50 in data set [1] is 6.64.
The term inhibition denotes how much of the control response was suppressed. What is called CL/F is clearance divided by bioavailability, as obtained after extravascular dosing. By Tmax is commonly meant the time at which the peak concentration occurs. As a reminder, the Cmax is the maximum level reached in the sampled fluid or tissue. For orientation: bioavailability means dose-corrected exposure relative to a reference, in per cent. For orientation: AUC(0-inf) means total exposure, with the tail of the curve extrapolated. Take `O=C(O)c1cccc(-c2cccc(CCS)c2C(=O)O)c1`: the inhibition result in data set [2], in data set [3], in data set [4], in [5], in data set [6] and in data set [32] was “inactive” each time. Moreover, the inhibition in data set [7] is 12%; in data set [8] it was less than 5%. The “inhibition (INH)” value in data set [9] is listed as “Not Active”. In addition, the Activity entry with Salmonella typhimurium [10], with Salmonella typhimurium [11], with Salmonella typhimurium [12], in the data set with Salmonella typhimurium [13], in the data set with Salmonella typhimurium [28] and with Salmonella typhimurium [29] was “Non-toxic” in each case. For the same compound, the Activity result in the data set with Salmonella typhimurium [30] and in the data set on Salmonella typhimurium [31] was “Non-toxic” each time. Moreover, the CL/F was 4.45 mL/min/kg in data set [14] and 5.3 mL/min/kg in data set [18]. For the same compound, the half-life in data set [15] was 3.6 h; in data set [20] it was 3.2 h. The Tmax in [16] amounted to 1.1 h. Moreover, the Cmax in [17] amounted to 7100 ng/mL. Also, the bioavailability in data set [19] was determined as 37%. For the same compound, the AUC(0-inf) came out at 90600 ng·h/mL in data set [21] and 33800 ng·h/mL in data set [22]. Besides, the Stability entry (in the data set with Liver microsomes [23]; in data set [24]; in the data set with Liver [25]; with Liver microsomes [26]; in the data set with Liver [27]) was “Stable” in each case. In addition, the result in the data set on Rattus norvegicus was Active.
Turning to `O=C(O)c1ccccc1-c1ccc(CS)cc1C(=O)O`, the pIC50 in [1] is 6.47.
In data set [22], `O=C(O)CCC(CCCS)C(=O)O` (centres undefined) showed an AUC(0-inf) of 1820 ng·h/mL.
